Like-named read-outs stand apart in the source and are kept apart here.
Tests used:
[1] = tested on: T. brucei bloodstream form (BSF) parasites (cell line 90-13, a 427 strain); assay: microbe, parasite or virus in culture; format: cell-based, Trypanosoma brucei; conditions: for % T. brucei BSF growth inhibition (10 μM): 10 μM compound; for % T. brucei BSF growth inhibition (10 μM) / inhibition at 10 µM: BLD = below level of detection; for inhibition at 10 µM: Trypanosoma brucei, A-427, read-out: % T. brucei BSF growth inhibition (10 μM), 10 μM compound; for T. brucei BSF potency (LD50 ± SEM): 3-day growth, n ≥ 3
IMR-90 human cells = assay: Human cell line toxicity testing; format: cell-based
[2] = target: T1, human HK 4 (human glucokinase, hGlk) (Homo sapiens, UniProt P35557); assay: Specificity assay against human glucokinase; format: biochemical; conditions: for % hGlk inhibition (10 μM): 10 μM compound, BLD = below level of detection; for inhibition at 10 µM: read-out: % hGlk inhibition (10 μM)
T1 sequence (P35557 1-465): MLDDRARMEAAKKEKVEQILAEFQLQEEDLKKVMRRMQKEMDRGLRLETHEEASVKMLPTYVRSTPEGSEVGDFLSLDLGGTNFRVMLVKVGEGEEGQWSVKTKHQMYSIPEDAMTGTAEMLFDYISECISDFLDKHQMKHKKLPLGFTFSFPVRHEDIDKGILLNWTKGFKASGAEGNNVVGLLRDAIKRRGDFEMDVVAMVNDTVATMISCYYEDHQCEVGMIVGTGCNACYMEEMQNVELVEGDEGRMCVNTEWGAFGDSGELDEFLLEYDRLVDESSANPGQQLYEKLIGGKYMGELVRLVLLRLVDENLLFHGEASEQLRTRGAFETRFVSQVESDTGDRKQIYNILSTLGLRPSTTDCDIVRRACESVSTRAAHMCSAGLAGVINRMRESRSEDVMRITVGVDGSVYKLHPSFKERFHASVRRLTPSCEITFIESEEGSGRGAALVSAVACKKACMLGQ
Procedure, shortened: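 Uses human hexokinase 4 (glucokinase; GenBank BC001890). Activity is read through a coupled reaction in which glucose-6-phosphate dehydrogenase converts the glucose-6-phosphate formed to 6-phosphogluconate. The coincident NADPH formation is followed at 340 nm.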

[3] = target: recombinant T. brucei hexokinase 1 (rTbHK1) (Trypanosoma brucei, UniProt Q38C42); assay: biochemical; format: biochemical
[4] = read-out: IMR90 toxicity (EC50), IMR-90 cells, 44-46 h
[5] = Homo sapiens, IMR-90, read-out: IMR90 toxicity (EC50)
[6] = read-out: rTbHK1 potency (IC50 ± SEM), average of n ≥ 3 experiments

SMILES | % T. brucei BSF growth inhibition (10 μM) [1] | EC50 (IMR-90 human cells; [4]) [µM] | % hGlk inhibition (10 μM) [2] | inhibition at 10 µM [1] [%] | EC50 (IMR-90 human cells; [5]) [µM] | IC50 [3] [µM] | inhibition at 10 µM [2] [%] | T. brucei BSF potency (LD50 ± SEM) [1] [µM] | IC50 [3, 6] [µM]
Cc1ccccc1-c1cc(C(=O)O)c(NC(=O)c2ccc(C(C)(C)C)cc2)cc1Cl [Compound 4h] | 65.2 ± 0.2% | > 25 | 16.6 ± 2.3% | – | – | – | – | – | –
Cc1cc(C(=O)O)c(NC(=O)c2ccc(C(C)(C)C)cc2)cc1Cl [Compound 4c, 2-(4-tert-Butylbenzamido)-4-chloro-5-methylbenzoic acid] | – | – | – | 97.5 ± 0.6 | > 25 | 2.7 ± 0.18 | 12.5 ± 4.8 | – | –
CC(C)(C)c1ccc(C(=O)Nc2cc(Cl)c(-c3ccoc3)cc2C(=O)O)cc1 [Compound 4x] | 73.7 ± 3.7% | > 25 | 3.1 ± 2.8% | – | – | – | – | 4.2 ± 0.4 | 0.51 ± 0.06
CC(C)(C)c1ccc(C(=O)Nc2cc(Cl)c(-c3cccc(Cl)c3)cc2C(=O)O)cc1 [Compound 4q] | – | – | – | 90.7 ± 1.8 | > 25 | 2.7 ± 0.05 | 30.9 ± 3.5 | – | –
CCc1cc(C(=O)O)c(NC(=O)c2ccc(C(C)(C)C)cc2)cc1Cl [Compound 4d, 2-(4-tert-Butylbenzamido)-4-chloro-5-ethylbenzoic acid] | BLD | – | – | – | > 25 | 7.4 ± 0.15 | 0.7 ± 1.4 | – | –
CC(C)(C)c1ccc(C(=O)Nc2cc(Cl)c(C3CC3)cc2C(=O)O)cc1 [Compound 4e] | 43.4 ± 16.8% | > 25 | BLD | – | – | – | – | – | 6.7 ± 0.38
CC(C)(C)c1ccc(C(=O)Nc2cc(Cl)c(-c3ccsc3)cc2C(=O)O)cc1 [Compound 4v] | – | – | – | 68.5 ± 2.1 | > 25 | 0.33 ± 0.03 | 24.8 ± 1 | – | –
COc1ccccc1-c1cc(C(=O)O)c(NC(=O)c2ccc(C(C)(C)C)cc2)cc1Cl [Compound 4k] | 90.7 ± 0.9% | > 25 | 18.8 ± 2.4% | – | – | – | – | 2.0 ± 0.2 | 4.6 ± 0.32
CC(C)(C)c1ccc(C(=O)Nc2cc(Cl)c(-c3ccco3)cc2C(=O)O)cc1 [Compound 4w] | – | – | – | 59 ± 8.2 | > 25 | 0.42 ± 0.02 | 10.4 ± 2.1 | – | –
CC(C)(C)c1ccc(C(=O)Nc2cc(Cl)c(-c3cccs3)cc2C(=O)O)cc1 [Compound 4u] | – | – | – | 69.1 ± 5.8 | > 25 | 0.47 ± 0.15 | 12.5 ± 1.3 | – | –
Cc1ccc(-c2cc(C(=O)O)c(NC(=O)c3ccc(C(C)(C)C)cc3)cc2Cl)cc1 [Compound 4g] | 81.4 ± 5.6% | > 25 | 15.7 ± 3.0% | – | – | – | – | 3.2 ± 1.6 | 2.78 ± 0.03
CC(C)(C)c1ccc(C(=O)Nc2cc(Cl)c(-c3ccncc3)cc2C(=O)O)cc1 [Compound 4s] | 99.7 ± 1.4% | > 25 | 15.1 ± 3.2% | – | – | – | – | 3.5 ± 0.6 | > 10
CC(C)(C)c1ccc(C(=O)Nc2cc(Cl)c(-n3cccc3)cc2C(=O)O)cc1 [Compound 4aa] | 73.6 ± 1.0% | > 25 | 15.8 ± 3.0% | – | – | – | – | 6.9 ± 2.1 | 3 ± 0.2
CC(C)(C)c1ccc(C(=O)Nc2cc(Cl)c(-c3ccccc3F)cc2C(=O)O)cc1 [Compound 4p] | 92.8 ± 2.0% | > 25 | 24.5 ± 2.5% | – | – | – | – | 5.2 ± 0.9 | 2.08 ± 0.07
CN(C)c1cccc(-c2cc(C(=O)O)c(NC(=O)c3ccc(C(C)(C)C)cc3)cc2Cl)c1 [Compound 4m] | – | – | – | 82.8 ± 0.2 | > 25 | 4 ± 0.32 | 43.7 ± 4.1 | – | –
